# Legend:
# Type in all cases: toxicity, cell-based
# HEK-293T [1] = assay: Incucyte cell viability with HEK293T; conditions: human, 10 µM, compound concentration 10 uM; also: filed as whole numbers so only -1 and 0 and 1 occur
# HEK-293T [2] = assay: Multiplex assay against HEK293T; conditions: human;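 as to Population Tubulin-Different-Phenotype (%): share of the cells with healthy nuclei that show this phenotype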
# Summary of the method: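 Live cells carried four stains from seeding: Hoechst33342, BioTracker Green Microtubule Cytoskeleton Dye, MitoTracker Red and Annexin V Alexa Fluor 680. They were imaged on a CQ1 microscope at 37°C and 5% CO2 after compound addition. Using CellPathfinder machine-learning gating, cells were split into Hoechst high-intensity objects or normal cells, normal cells into healthy, pyknosed or fragmented nuclei, and pyknosed cells into mitotic or apoptotic; tubulin, mitochondrial-mass and membrane-permeability phenotypes are per cents of healthy-nucleus cells.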
# Fibroblast = assay: Incucyte cell viability with human fibroblast; conditions: 10 µM, compound concentration 10 uM; also: filed as whole numbers so only -1 and 0 and 1 occur
# [3] = 6 h, replicate number 1, timepoint 6 hours
# [4] = 12 h, replicate number 1, timepoint 12 hours
# [5] = 18 h, replicate number 1, timepoint 18 hours
# [6] = 24 h, replicate number 1, timepoint 24 hours
# [7] = 12 h, 1 µM, compound concentration 1 uM, replicate 1
# [8] = 12 h, 1 µM, compound concentration 1 uM, replicate 2
# [9] = 12 h, 10 µM, compound concentration 10 uM, replicate 1
# [10] = 12 h, 10 µM, compound concentration 10 uM, replicate 2
# [11] = 24 h, 1 µM, compound concentration 1 uM, replicate 1
# [12] = 24 h, 1 µM, compound concentration 1 uM, replicate 2
# [13] = 24 h, 10 µM, compound concentration 10 uM, replicate 1
# [14] = 24 h, 10 µM, compound concentration 10 uM, replicate 2
# [15] = 48 h, 1 µM, compound concentration 1 uM, replicate 1
# [16] = 48 h, 1 µM, compound concentration 1 uM, replicate 2
# [17] = 48 h, 10 µM, compound concentration 10 uM, replicate 1
# [18] = 48 h, 10 µM, compound concentration 10 uM, replicate 2
structure (smiles),measurement,setting,value
Cl.NC[C@@H]1O[C@H](C23CC4CC(CC(C4)C2)C3)Cc2c1ccc(O)c2O,Growth Rate,"HEK-293T [1]; 0 h, replicate number 2, timepoint 0 hours",1
same,Growth Rate,HEK-293T [1]; [3],0
same,Growth Rate,HEK-293T [1]; [4],0
same,Growth Rate,HEK-293T [1]; [5],0
same,Growth Rate,HEK-293T [1]; [6],0
same,Population Apoptotic (%),HEK-293T [2]; [7],34%
same,Population Fragmented Nuclei (%),HEK-293T [2]; [7],10%
same,Population Healthy Nuclei (%),HEK-293T [2]; [7],49%
same,Population Hoechst High Intensity Objects (%),HEK-293T [2]; [7],11%
same,Population Membrane Permeable-Phenotype (%),HEK-293T [2]; [7],2%
same,Population Mitochondria Different-Phenotype (%),HEK-293T [2]; [7],80%
same,Population Mitotic Cells (%),HEK-293T [2]; [7],65%
same,Population Normal (%),HEK-293T [2]; [7],88%
same,Population Pyknosed Nuclei (%),HEK-293T [2]; [7],40%
same,Population Tubulin-Different-Phenotype (%),HEK-293T [2]; [7],55%
same,Total Cell Count,HEK-293T [2]; [7],321
same,Population Apoptotic (%),HEK-293T [2]; [8],7%
same,Population Fragmented Nuclei (%),HEK-293T [2]; [8],3%
same,Population Healthy Nuclei (%),HEK-293T [2]; [8],47%
same,Population Hoechst High Intensity Objects (%),HEK-293T [2]; [8],2%
same,Population Membrane Permeable-Phenotype (%),HEK-293T [2]; [8],8%
same,Population Mitochondria Different-Phenotype (%),HEK-293T [2]; [8],38%
same,Population Mitotic Cells (%),HEK-293T [2]; [8],92%
same,Population Normal (%),HEK-293T [2]; [8],97%
same,Population Pyknosed Nuclei (%),HEK-293T [2]; [8],48%
same,Population Tubulin-Different-Phenotype (%),HEK-293T [2]; [8],47%
same,Total Cell Count,HEK-293T [2]; [8],267
same,Population Apoptotic (%),HEK-293T [2]; [9],60%
same,Population Fragmented Nuclei (%),HEK-293T [2]; [9],10%
same,Population Healthy Nuclei (%),HEK-293T [2]; [9],8%
same,Population Hoechst High Intensity Objects (%),HEK-293T [2]; [9],16%
same,Population Membrane Permeable-Phenotype (%),HEK-293T [2]; [9],0%
same,Population Mitochondria Different-Phenotype (%),HEK-293T [2]; [9],94%
same,Population Mitotic Cells (%),HEK-293T [2]; [9],39%
same,Population Normal (%),HEK-293T [2]; [9],83%
same,Population Pyknosed Nuclei (%),HEK-293T [2]; [9],80%
same,Population Tubulin-Different-Phenotype (%),HEK-293T [2]; [9],58%
same,Total Cell Count,HEK-293T [2]; [9],245
same,Population Apoptotic (%),HEK-293T [2]; [10],37%
same,Population Fragmented Nuclei (%),HEK-293T [2]; [10],7%
same,Population Healthy Nuclei (%),HEK-293T [2]; [10],6%
same,Population Hoechst High Intensity Objects (%),HEK-293T [2]; [10],11%
same,Population Membrane Permeable-Phenotype (%),HEK-293T [2]; [10],9%
same,Population Mitochondria Different-Phenotype (%),HEK-293T [2]; [10],54%
same,Population Mitotic Cells (%),HEK-293T [2]; [10],62%
same,Population Normal (%),HEK-293T [2]; [10],88%
same,Population Pyknosed Nuclei (%),HEK-293T [2]; [10],86%
same,Population Tubulin-Different-Phenotype (%),HEK-293T [2]; [10],27%
same,Total Cell Count,HEK-293T [2]; [10],204
same,Population Apoptotic (%),HEK-293T [2]; [11],34%
same,Population Fragmented Nuclei (%),HEK-293T [2]; [11],10%
same,Population Healthy Nuclei (%),HEK-293T [2]; [11],65%
same,Population Hoechst High Intensity Objects (%),HEK-293T [2]; [11],13%
same,Population Membrane Permeable-Phenotype (%),HEK-293T [2]; [11],0%
same,Population Mitochondria Different-Phenotype (%),HEK-293T [2]; [11],46%
same,Population Mitotic Cells (%),HEK-293T [2]; [11],65%
same,Population Normal (%),HEK-293T [2]; [11],86%
same,Population Pyknosed Nuclei (%),HEK-293T [2]; [11],24%
same,Population Tubulin-Different-Phenotype (%),HEK-293T [2]; [11],43%
same,Total Cell Count,HEK-293T [2]; [11],389
same,Population Apoptotic (%),HEK-293T [2]; [12],12%
same,Population Fragmented Nuclei (%),HEK-293T [2]; [12],4%
same,Population Healthy Nuclei (%),HEK-293T [2]; [12],67%
same,Population Hoechst High Intensity Objects (%),HEK-293T [2]; [12],1%
same,Population Membrane Permeable-Phenotype (%),HEK-293T [2]; [12],11%
same,Population Mitochondria Different-Phenotype (%),HEK-293T [2]; [12],20%
same,Population Mitotic Cells (%),HEK-293T [2]; [12],87%
same,Population Normal (%),HEK-293T [2]; [12],98%
same,Population Pyknosed Nuclei (%),HEK-293T [2]; [12],28%
same,Population Tubulin-Different-Phenotype (%),HEK-293T [2]; [12],52%
same,Total Cell Count,HEK-293T [2]; [12],310
same,Population Apoptotic (%),HEK-293T [2]; [13],36%
same,Population Fragmented Nuclei (%),HEK-293T [2]; [13],15%
same,Population Healthy Nuclei (%),HEK-293T [2]; [13],10%
same,Population Hoechst High Intensity Objects (%),HEK-293T [2]; [13],13%
same,Population Membrane Permeable-Phenotype (%),HEK-293T [2]; [13],4%
same,Population Mitochondria Different-Phenotype (%),HEK-293T [2]; [13],78%
same,Population Mitotic Cells (%),HEK-293T [2]; [13],63%
same,Population Normal (%),HEK-293T [2]; [13],86%
same,Population Pyknosed Nuclei (%),HEK-293T [2]; [13],73%
same,Population Tubulin-Different-Phenotype (%),HEK-293T [2]; [13],73%
same,Total Cell Count,HEK-293T [2]; [13],258
same,Population Apoptotic (%),HEK-293T [2]; [14],39%
same,Population Fragmented Nuclei (%),HEK-293T [2]; [14],9%
same,Population Healthy Nuclei (%),HEK-293T [2]; [14],14%
same,Population Hoechst High Intensity Objects (%),HEK-293T [2]; [14],15%
same,Population Membrane Permeable-Phenotype (%),HEK-293T [2]; [14],32%
same,Population Mitochondria Different-Phenotype (%),HEK-293T [2]; [14],12%
same,Population Mitotic Cells (%),HEK-293T [2]; [14],60%
same,Population Normal (%),HEK-293T [2]; [14],84%
same,Population Pyknosed Nuclei (%),HEK-293T [2]; [14],76%
same,Population Tubulin-Different-Phenotype (%),HEK-293T [2]; [14],76%
same,Total Cell Count,HEK-293T [2]; [14],205
same,Population Apoptotic (%),HEK-293T [2]; [15],14%
same,Population Fragmented Nuclei (%),HEK-293T [2]; [15],11%
same,Population Healthy Nuclei (%),HEK-293T [2]; [15],80%
same,Population Hoechst High Intensity Objects (%),HEK-293T [2]; [15],6%
same,Population Membrane Permeable-Phenotype (%),HEK-293T [2]; [15],6%
same,Population Mitochondria Different-Phenotype (%),HEK-293T [2]; [15],5%
same,Population Mitotic Cells (%),HEK-293T [2]; [15],85%
same,Population Normal (%),HEK-293T [2]; [15],93%
same,Population Pyknosed Nuclei (%),HEK-293T [2]; [15],7%
same,Population Tubulin-Different-Phenotype (%),HEK-293T [2]; [15],17%
same,Total Cell Count,HEK-293T [2]; [15],773
same,Population Apoptotic (%),HEK-293T [2]; [16],8%
same,Population Fragmented Nuclei (%),HEK-293T [2]; [16],5%
same,Population Healthy Nuclei (%),HEK-293T [2]; [16],83%
same,Population Hoechst High Intensity Objects (%),HEK-293T [2]; [16],1%
same,Population Membrane Permeable-Phenotype (%),HEK-293T [2]; [16],23%
same,Population Mitochondria Different-Phenotype (%),HEK-293T [2]; [16],3%
same,Population Mitotic Cells (%),HEK-293T [2]; [16],92%
same,Population Normal (%),HEK-293T [2]; [16],98%
same,Population Pyknosed Nuclei (%),HEK-293T [2]; [16],11%
same,Population Tubulin-Different-Phenotype (%),HEK-293T [2]; [16],42%
same,Total Cell Count,HEK-293T [2]; [16],440
same,Population Apoptotic (%),HEK-293T [2]; [17],23%
same,Population Fragmented Nuclei (%),HEK-293T [2]; [17],21%
same,Population Healthy Nuclei (%),HEK-293T [2]; [17],10%
same,Population Hoechst High Intensity Objects (%),HEK-293T [2]; [17],15%
same,Population Membrane Permeable-Phenotype (%),HEK-293T [2]; [17],38%
same,Population Mitochondria Different-Phenotype (%),HEK-293T [2]; [17],0%
same,Population Mitotic Cells (%),HEK-293T [2]; [17],76%
same,Population Normal (%),HEK-293T [2]; [17],84%
same,Population Pyknosed Nuclei (%),HEK-293T [2]; [17],67%
same,Population Tubulin-Different-Phenotype (%),HEK-293T [2]; [17],46%
same,Total Cell Count,HEK-293T [2]; [17],286
same,Population Apoptotic (%),HEK-293T [2]; [18],55%
same,Population Fragmented Nuclei (%),HEK-293T [2]; [18],11%
same,Population Healthy Nuclei (%),HEK-293T [2]; [18],24%
same,Population Hoechst High Intensity Objects (%),HEK-293T [2]; [18],16%
same,Population Membrane Permeable-Phenotype (%),HEK-293T [2]; [18],56%
same,Population Mitotic Cells (%),HEK-293T [2]; [18],44%
same,Population Normal (%),HEK-293T [2]; [18],83%
same,Population Pyknosed Nuclei (%),HEK-293T [2]; [18],63%
same,Population Tubulin-Different-Phenotype (%),HEK-293T [2]; [18],66%
same,Total Cell Count,HEK-293T [2]; [18],190
same,Growth Rate,Fibroblast; [3],0
same,Growth Rate,Fibroblast; [4],0
same,Growth Rate,Fibroblast; [5],0
same,Growth Rate,Fibroblast; [6],0

# Reference: ChEMBL document CHEMBL4689842, “EUbOPEN Chemogenomics Library wave 1” (2021)
